The subject of data set [1] is L1210. The data set can be described thus: In vivo antitumor activity against mouse L1210 cells in prognostic scoring system assessed as tumor growth inhibition at 100 mg/kg administered as single dose (reference value: 10.9 g). In kind it is functional. Summed up:
(§1)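 L1210 leukaemia in mice, run as an ascites tumour system. Injections were once daily for 9 or 15 days, or as a single dose. Response is the increase in survival time, given as T/C %, treated over untreated controls; a larger value means more activity. Weight change is the treated-group mean minus the control-group mean, in grams.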

The subject of data set [2] is L1210. Kind of data set: In vivo antitumor activity against mouse L1210 cells in prognostic scoring system assessed as survival rate at 100 mg/kg administered as single dose. Details: dose 100 mg/kg. In kind it is functional, organism-based. Summed up:
as §1

Data set [3] has as its system L1210. Kind of data set: In vivo antitumor activity against mouse L1210 cells in prognostic scoring system assessed as tumor growth inhibition at 400 mg/kg administered as single dose (reference value: 10.9 g). In kind it is functional. Summed up: as §1
A short description of data set [4]: Toxicity in rat allografted with rat Walker 256 cells intramuscularly. In kind it is organism-based.
The subject of data set [5] is L1210. The data set can be described thus: In vivo antitumor activity against mouse L1210 cells in prognostic scoring system assessed as tumor growth inhibition at 200 mg/kg administered as single dose (reference value: 10.9 g). In kind it is functional. Summed up:
as §1

The subject of data set [6] is L1210. Kind of data set: In vivo antitumor activity against mouse L1210 cells in prognostic scoring system assessed as survival rate at 400 mg/kg administered as single dose. In kind it is functional, organism-based. Also noted: dose 400 mg/kg. Summed up:
as §1

Data set [7] deals with Musca domestica. Kind of data set: Toxicity in male house fly at 1% administered in sugar. In kind it is organism-based. The following applies: in vivo, po.
Data set [8] concerns L1210. The data set can be described thus: In vivo antitumor activity against mouse L1210 cells in prognostic scoring system assessed as survival rate at 200 mg/kg administered as single dose. Also noted: dose 200 mg/kg. It is filed as functional, organism-based. Summed up: as §1
For data set [9], the system named is Musca domestica. Kind of data set: Toxicity in male house fly assessed as lowest dose required to cause complete sterility administered in sugar. It is filed as organism-based. Particulars: in vivo, po.
The subject of data set [10] is Rattus norvegicus. The data set can be described thus: Toxicity in rat allografted with rat Walker 256 cells intramuscularly assessed as change in body weight at 0.47 mg/kg, qd administered for 5 days. It is filed as organism-based. Details: dose 0.47 mg/kg, route intramuscular. Particulars: in vivo, im, 120 h. Summed up: (§2)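 Walker 256 carcinoma solid-tumour system in rats (parent line, or the line resistant to cytoxan). Dosing was one injection per day for 5 days. Toxicity was taken as the average net body-weight change of the treated group minus the average net weight change of the untreated tumour-bearing controls, in grams.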

Data set [11] relates to W256. The data set can be described thus: Antitumor activity against rat Walker 256 cells intramuscularly allografted in rat assessed as survival rate at 0.23 mg/kg, qd administered for 5 days. In kind it is functional, organism-based. Also noted: dose 0.23 mg/kg. Summed up:
(§3)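 Rats bearing Walker 256 carcinoma as a solid tumor; lines 1-8 use a cytoxan-resistant Walker 256 subline. Dosed once daily for 5 days. Treated (T) and untreated control (C) groups are compared, and the response is given as T/C percentage, reflecting increase in survival time. Host weight change is the average weight change of the test group minus that of the controls, in grams.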

Data set [12] has as its system W256. The data set can be described thus: Antitumor activity against rat Walker 256 cells intramuscularly allografted in rat assessed as tumor growth inhibition at 0.95 mg/kg, qd administered for 5 days relative to control. It is filed as functional. The following applies: W256, im, 120 h, route intramuscular, read-out: TGI. Summed up:
(§4)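 Dosed once daily for 5 days. Response is tumor progression in treated (T) versus untreated control (C) animals, expressed as T/C percentage. Host weight change is reported as the average net weight change of the test group minus that of the controls, in grams.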

Data set [13] has as its system L1210. Kind of data set: In vivo antitumor activity against mouse L1210 cells in prognostic scoring system assessed as survival rate at 1.5 mg/kg, qd administered for 15 days. It is filed as functional, organism-based. Also noted: dose 1.5 mg/kg. Summed up: as §1
The test system of data set [14] is L1210. The data set can be described thus: In vivo antitumor activity against mouse L1210 cells in prognostic scoring system assessed as survival rate at 3 mg/kg, qd administered for 15 days. It is filed as functional, organism-based. Also noted: dose 3 mg/kg. Summed up: as §1
For data set [15], the system named is L1210. The data set can be described thus: In vivo antitumor activity against mouse L1210 cells in prognostic scoring system assessed as tumor growth inhibition at 1.65 mg/kg administered 3 doses relative to control. In kind it is functional.
The test system of data set [16] is W256. The data set can be described thus: Antitumor activity against rat Walker 256 cells intramuscularly allografted in rat assessed as tumor growth inhibition. In kind it is functional. Particulars: W256, im. Summed up:
as §4

For data set [17], the system named is W256. The data set can be described thus: Antitumor activity against rat Walker 256 cells intramuscularly allografted in rat assessed as survival rate at 0.95 mg/kg, qd administered for 5 days. In kind it is functional, organism-based. Also noted: dose 0.95 mg/kg. Summed up:
as §3

Data set [18] relates to W256. Kind of data set: Antitumor activity against rat Walker 256 cells intramuscularly allografted in rat assessed as tumor growth inhibition at 0.23 mg/kg, qd administered for 5 days relative to control. It is filed as functional. The following applies: W256, im, 120 h, route intramuscular, read-out: TGI. Summed up: as §4
Data set [19] deals with Rattus norvegicus. The data set can be described thus: Toxicity in rat allografted with rat Walker 256 cells intramuscularly assessed as change in body weight at 0.23 mg/kg, qd administered for 5 days. Also noted: dose 0.23 mg/kg, route intramuscular. It is filed as organism-based. The following applies: in vivo, im, 120 h. Summed up: as §2
The subject of data set [20] is W256. The data set can be described thus: Antitumor activity against rat Walker 256 cells intramuscularly allografted in rat assessed as tumor growth inhibition at 0.47 mg/kg, qd administered for 5 days relative to control. It is filed as functional. Particulars: W256, im, 120 h, route intramuscular, read-out: TGI. Summed up:
as §4

The test system of data set [21] is W256. The data set can be described thus: Antitumor activity against rat Walker 256 cells intramuscularly allografted in rat assessed as survival rate at 0.47 mg/kg, qd administered for 5 days. In kind it is functional, organism-based. Also noted: dose 0.47 mg/kg. Summed up: as §3
Data set [22] has as its system Rattus norvegicus. Kind of data set: Toxicity in rat allografted with rat Walker 256 cells intramuscularly assessed as change in body weight at 0.95 mg/kg, qd administered for 5 days. It is filed as organism-based. Also noted: dose 0.95 mg/kg, route intramuscular. Particulars: in vivo, im, 120 h. Summed up:
as §2

For data set [23], the system named is Rattus norvegicus. The data set can be described thus: Toxicity in rat allografted with rat Walker 256 cells intramuscularly assessed as change in body weight at 1.9 mg/kg, qd administered for 5 days. It is filed as organism-based. Also noted: dose 1.9 mg/kg, route intramuscular. Particulars: in vivo, im, 120 h. Summed up:
as §2

Data set [24] deals with Musca domestica. Kind of data set: Toxicity in male house fly assessed as lowest dose required to cause complete sterility administered in food. In kind it is organism-based. The following applies: in vivo, po.
The test system of data set [25] is W256. Kind of data set: Antitumor activity against rat Walker 256 cells intramuscularly allografted in rat assessed as survival rate at 1.9 mg/kg, qd administered for 5 days. Details: dose 1.9 mg/kg. In kind it is functional, organism-based. Summed up:
as §3

Data set [26] deals with W256. Kind of data set: Antitumor activity against rat Walker 256 cells intramuscularly allografted in rat assessed as tumor growth inhibition at 1.9 mg/kg, qd administered for 5 days relative to control. It is filed as functional. The following applies: W256, im, 120 h, route intramuscular, read-out: TGI. Summed up:
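Walker 256 carcinoma grown as a solid tumour in rats, with one injection daily for 5 days. Response is given as T/C %, the treated-group measure over the untreated-control tumour measure; a smaller value means more activity. Host toxicity is the mean net weight change of treated minus control animals, in grams.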

The test system of data set [27] is Rattus norvegicus. Kind of data set: Toxicity in rat allografted with rat Walker 256 cells intramuscularly assessed as change in body weight at 1 mg/kg, qd administered for 5 days. In kind it is organism-based. Details: dose 1 mg/kg, route intramuscular. Particulars: in vivo, im, 120 h. Summed up:
as §2

The test system of data set [28] is L1210. Kind of data set: In vivo antitumor activity against mouse L1210 cells in prognostic scoring system assessed as survival rate at 0.37 mg/kg, qd administered for 15 days. It is filed as functional, organism-based. Also noted: dose 0.37 mg/kg. Summed up: as §1
The subject of data set [29] is W256. The data set can be described thus: Antitumor activity against rat Walker 256 cells intramuscularly allografted in rat assessed as survival rate at 1 mg/kg, qd administered for 5 days. It is filed as functional, organism-based. Also noted: dose 1 mg/kg. Summed up: as §3
Data set [30] relates to W256. Kind of data set: Antitumor activity against rat Walker 256 cells intramuscularly allografted in rat assessed as tumor growth inhibition at 1 mg/kg, qd administered for 5 days relative to control. In kind it is functional. Particulars: W256, im, 120 h, route intramuscular, read-out: TGI. Summed up:
as §4

Data set [31] relates to L1210. Kind of data set: In vivo antitumor activity against mouse L1210 cells in prognostic scoring system assessed as […] at 0.37 mg/kg, qd administered for 15 days relative to control. In kind it is functional. Particulars: L1210, 360 h, read-out: TGI.
A short description of data set [32]: Therapeutic index, ratio of LD50 for rat allografted with rat Walker 256 cells to ED10 for antitumor activity against rat Walker 256 cells intramuscularly allografted in rat. In kind it is cell-based. The following applies: read-out: TI. Summed up: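 Therapeutic index is LD50/ED10 in the Walker 256 solid tumour system. ED10 is the dose giving a 10% tumour weight reduction, with values extrapolated from dose-response data.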

In data set [33] the test system is L1210. The data set can be described thus: In vivo antitumor activity against mouse L1210 cells in prognostic scoring system assessed as tumor growth inhibition at 0.6 mg/kg administered 9 doses relative to control. In kind it is functional.
The test system of data set [34] is L1210. The data set can be described thus: In vivo antitumor activity against mouse L1210 cells in prognostic scoring system assessed as survival rate at 0.75 mg/kg, qd administered for 15 days. It is filed as functional, organism-based. Details: dose 0.75 mg/kg. Summed up: as §1

The results in this text go back to ChEMBL document CHEMBL3272018, “Synthesis of aziridinylallylaminophosphine oxides and sulfides as potential adjuvant cancer chemotherapeutic agents” (J Med Chem, 1976).

Calls of active or inactive are those of the source. The rule behind the calls is not given here.

For the compound `C=CCN(c1ccccc1)P(=O)(N1CC1)N1CC1`, the Activity with L1210 [1] is recorded as 10.5 g; with L1210 [3], 10.5 g; in the data set on L1210 [5], 10.5 g; with Musca domestica [7], “Non-toxic”. Further, the outcome with L1210 [2], in the data set on L1210 [6] and in the data set on L1210 [8] was Active. In addition, the LD50 in [4] is > 300 mg/kg.

`C=CCN(CC=C)P(=O)(N1CC1)N1CC1C` (stereo not given): the Activity in the data set on Musca domestica [9] is reported as 0.25%; in the data set on Rattus norvegicus [10] it was 0 g; with Rattus norvegicus [19] it was -7 g; with Rattus norvegicus [22], -8 g; in the data set with Rattus norvegicus [23], -13 g; with Musca domestica [24] it was 0.1%. Besides, the Activity in the data set with Rattus norvegicus [27] is on record as -9 g. Moreover, the result in the data set with W256 [11], with L1210 [13], in the data set with L1210 [14], in the data set on W256 [17], in the data set with W256 [21] and with W256 [25] was Active. For the same compound, the outcome in the data set on L1210 [28], in the data set on W256 [29] and with L1210 [34] was Active. Moreover, the inhibition in vivo at 0.95 mg/kg with W256 [12] worked out at 0%. Further, the values for the T/C in the data set on L1210 [15] and in the data set with L1210 [33] were 159% and 189%, respectively. Moreover, in the data set with W256 [16], the ED10 is 0.52 mg/kg. Further, the LD50 in [4] is 7 mg/kg. The inhibition in vivo at 0.23 mg/kg in the data set with W256 [18] amounted to 30%. Moreover, the inhibition in vivo at 0.47 mg/kg with W256 [20] stood at 5%. Besides, the inhibition in vivo at 1.9 mg/kg in the data set with W256 [26] amounted to 0%. The inhibition in vivo at 1 mg/kg in the data set with W256 [30] was 2%. Also, the inhibition in vivo at 0.37 mg/kg in the data set on L1210 [31] is 117%. Besides, the selectivity ratio in data set [32] is 13.
